Experimental findings from ChEMBL document CHEMBL1141826, “From a phagostimulant natural product to semisynthetic antifeedants against Spodoptera littoralis larvae: chemical transformations of the neoclerodane diterpenoid scutegalin B” (J Nat Prod, 1999) are described below.

Each structure is given as a SMILES string.

The subject of assay [1] is Spodoptera littoralis. Nature of the assay: Phagostimulant activity against sixth stadium larvae of Spodoptera littoralis assessed as antifeedant index at 100 ppm after 16 hrs. The class given is functional. The procedure, abridged: (§1)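 Choice test: sixth-stadium larvae were starved 4 h and each placed in a Petri dish with two sucrose-treated glass-fiber disks (100 μL 0.05 M, 2.1 cm), one a control and one carrying compound at 100 ppm. Disks were reweighed, and index = [(C−T)/(C+T)]×100 from weights eaten. Negative values mean phagostimulation. 10 replications; Wilcoxon signed-ranks test, P<0.05.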

Assay [2] deals with Spodoptera littoralis. The experiment in a line: Antifeedant activity against sixth stadium larvae of Spodoptera littoralis assessed as antifeedant index at 100 ppm after 16 hrs. The class given is functional. The method, boiled down:
as §1

Assay [3] relates to Spodoptera littoralis. The experiment in a line: Antifeedant activity against sixth stadium larvae of Spodoptera littoralis after 16 hrs. It is filed as functional, organism-based. The procedure, abridged: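 No-choice feeding test: glass-fiber disks (2.1 cm) made palatable with 100 μL 0.05 M sucrose, then treated with 100 μL of test solution at 1, 10, 100 or 1000 ppm and offered to S. littoralis larvae. Ended at 16 h, when 50% of control disks were consumed. Disks were reweighed, and EC50 for 50% reduction in feeding was estimated relative to the sucrose control. 10 replications per concentration.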

For `CC(=O)OCC[C@H](CC[C@@]1(C)[C@H](C)[C@@H](OC(C)=O)[C@H](OC(C)=O)[C@]23[C@@H]1C[C@H](C[C@]21CO1)O[C@@H]3O)COC(C)=O`, the Activity in the assay on Spodoptera littoralis [1] is given as -38.8%.

`CC(=O)OCC[C@H](CC[C@@]1(C)[C@H](C)[C@@H](OC(C)=O)[C@H](OC(C)=O)[C@]23C(=O)O[C@H](C[C@H]12)C[C@]31CO1)COC(C)=O`: the Activity with Spodoptera littoralis [1] is recorded as -27.4%.

As to `C/C=C(\C)C(=O)O[C@H]1O[C@@H]2C[C@@H]3[C@@](C)(CC[C@@H](CCOC(C)=O)COC(C)=O)[C@H](C)[C@@H](OC(C)=O)[C@H](OC(C)=O)[C@]13[C@@]1(CO1)C2`, the Activity in the assay with Spodoptera littoralis [1] is -0.4%.

With `CC(=O)O[C@@H]1C[C@@H]2[C@@](C)(CC[C@H]3CCOC3=O)[C@H](C)[C@@H](OC(C)=O)[C@H](OC(C)=O)[C@@]2(C=O)[C@@]2(CO2)C1`, the Activity in the assay with Spodoptera littoralis [2] was 17.2%.

As for `CO[C@H]1O[C@@H]2C[C@@H]3[C@@](C)(CC[C@H]4CCOC4=O)[C@H](C)[C@@H](OC(C)=O)[C@H](OC(C)=O)[C@]13[C@@]1(CO1)C2`, the Activity with Spodoptera littoralis [1] was -29.5%.

Take `CC(=O)O[C@@H]1[C@@H](C)[C@](C)(CC[C@H]2CCOC2=O)[C@H]2C[C@@H]3C[C@]4(CO4)[C@]2([C@@H](O)O3)[C@H]1O`: the Activity in the assay with Spodoptera littoralis [2] is 67%. This compound also came in with an EC50 in the assay with Spodoptera littoralis [3] of 51 ppm.

Regarding `CC(=O)O[C@H]1C(=O)[C@@H](C)[C@](C)(CC[C@H]2CCOC2=O)[C@H]2C[C@@H]3C[C@]4(CO4)[C@@]21C(=O)O3`, the Activity in the assay with Spodoptera littoralis [2] amounted to 44.1%. This compound also yielded an EC50 with Spodoptera littoralis [3] greater than 1000 ppm.

Regarding `CC(=O)O[C@@H]1[C@@H](C)[C@](C)(CC[C@H]2CCOC2=O)[C@H]2C[C@@H]3C[C@]4(CO4)[C@]2([C@@H](OC(=O)C(C)C)O3)[C@H]1O`, the Activity in the assay with Spodoptera littoralis [2] came to 37.5%. Further, the EC50 in the assay on Spodoptera littoralis [3] is greater than 1000 ppm.

Take `C/C=C(\C)C(=O)O[C@H]1O[C@@H]2C[C@@H]3[C@@](C)(CC[C@H]4CCOC4=O)[C@H](C)C(=O)[C@H](OC(C)=O)[C@]13[C@@]1(CO1)C2`: the Activity in the assay with Spodoptera littoralis [2] turned out to be 36.5%. This compound yielded an EC50 in the assay with Spodoptera littoralis [3] of 350 ppm.

As for `CC(=O)O[C@@H]1[C@@H](C)[C@](C)(CC[C@H]2CCOC2=O)[C@H]2C[C@@H](OC(=O)C(C)C)C[C@]3(CO3)[C@]2(C=O)[C@H]1OC(C)=O`, the Activity in the assay with Spodoptera littoralis [1] is given as -10%.

Regarding `C/C=C(\C)C(=O)O[C@H]1O[C@@H]2C[C@@H]3[C@@](C)(CC[C@H](CO)CCO)[C@H](C)[C@@H](OC(C)=O)[C@H](OC(C)=O)[C@]13[C@@]1(CO1)C2`, the Activity in the assay with Spodoptera littoralis [2] is reported as 18.8%.

Take `C/C=C(\C)C(=O)O[C@H]1O[C@@H]2C[C@@H]3[C@@](C)(CC[C@H]4CCOC4=O)[C@H](C)[C@@H](O)[C@H](OC(C)=O)[C@]13[C@@]1(CO1)C2`: the Activity with Spodoptera littoralis [2] was 29.3%. The same compound showed an EC50 with Spodoptera littoralis [3] greater than 1000 ppm.

As to `C/C=C(\C)C(=O)O[C@H]1O[C@@H]2C[C@@H]3[C@@](C)(CC[C@H]4CCOC4=O)[C@H](C)[C@@H](OC(C)=O)[C@H](O)[C@]13[C@@]1(CO1)C2`, in the assay with Spodoptera littoralis [2], the Activity was found to be 18.6%. Moreover, in the assay with Spodoptera littoralis [3], the EC50 was greater than 1000 ppm.

In the case of `CC(=O)O[C@@H]1[C@@H](C)[C@](C)(CC[C@H]2CCOC2=O)[C@H]2C[C@@H]3C[C@]4(CO4)[C@]2([C@@H](O)O3)[C@H]1OC(C)=O`, in the assay on Spodoptera littoralis [2], the Activity stood at 34%. The EC50 with Spodoptera littoralis [3] was greater than 1000 ppm.

Turning to `CC(=O)OC1O[C@@H]2C[C@@H]3[C@@](C)([C@@H]4C[C@H]5C=CO[C@H]5O4)[C@H](C)C[C@H](OC(C)=O)[C@]13[C@@]1(CO1)C2` (some centres not stated) [JODRELLIN A], the Activity in the assay on Spodoptera littoralis [2] is 92%.

Regarding `CC(=O)O[C@H]1C[C@@H](C)[C@](C)([C@@H]2C[C@H]3C=CO[C@H]3O2)[C@H]2C[C@@H]3C[C@]4(CO4)[C@]12C(OC(=O)C(C)C)O3` (some centres not stated) [JODRELLIN B], the Activity in the assay with Spodoptera littoralis [2] is listed as 100%.

For `C/C=C(\C)C(=O)O[C@H]1C[C@H](C)[C@](C)([C@@H](O)CC2=CC(=O)OC2)[C@H]2CCC[C@]3(CO3)[C@]12COC(C)=O` [SCUTALPIN C], the Activity with Spodoptera littoralis [2] worked out at 96.8%. The compound also yielded an EC50 in the assay with Spodoptera littoralis [3] of less than 1 ppm.

With `C/C=C(\C)C(=O)O[C@H]1O[C@@H]2C[C@@H]3[C@@](C)(CC[C@H]4CCO[C@H]4O)[C@H](C)[C@@H](O)[C@H](OC(C)=O)[C@]13[C@@]1(CO1)C2` [SCUTEGALIN B], the EC50 with Spodoptera littoralis [3] turned out to be 870 ppm. In addition, the Activity in the assay with Spodoptera littoralis [1] was -27%.
